High-throughput results as filed in PubChem BioAssay.
GSK3A inh – inhibitors of human GSK-3 alpha kinase. P49840. ADP-Glo luminescence, 60 min. inhibition, % at 10 µM. actives 0.1% (n = 320,000). AID 2650;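 active = more than half of replicates show inhibition above 20%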;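 note: GST-tagged GSK-3 alpha with peptide substrate and 25 µM ATP; 0% = DMSO neutral wells and 100% = GW8510 positive control wells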
Rce1 inh – blocks yeast Ras-converting enzyme | AID 2563 | actives 0.27% (n = 290,000) | yeast membranes, quenched prenylated peptide cleavage fluorescence | calls only;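 active = fall in fluorescence gain of 50% or more versus controls, with final raw signal at or below 3038400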;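 note: plate controls were neutral control wells for no effect and wells lacking membranes for full effect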
GSK3beta inhib – inhibitors of human GSK3beta kinase | GST-GSK3beta kinase, ADP-Glo luminescence, 60 min; stronger effect = lower value | activity score (negative = inhibition), % at 10 µM | actives 0.038% (n = 300,000);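 active = more than half of replicate wells score below -50%, meaning over 50% inhibition versus plate controls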;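 note: 0% = median DMSO wells and -100% = median GW8510 positive control wells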
Target sequence (P49841 whole entry, looked up): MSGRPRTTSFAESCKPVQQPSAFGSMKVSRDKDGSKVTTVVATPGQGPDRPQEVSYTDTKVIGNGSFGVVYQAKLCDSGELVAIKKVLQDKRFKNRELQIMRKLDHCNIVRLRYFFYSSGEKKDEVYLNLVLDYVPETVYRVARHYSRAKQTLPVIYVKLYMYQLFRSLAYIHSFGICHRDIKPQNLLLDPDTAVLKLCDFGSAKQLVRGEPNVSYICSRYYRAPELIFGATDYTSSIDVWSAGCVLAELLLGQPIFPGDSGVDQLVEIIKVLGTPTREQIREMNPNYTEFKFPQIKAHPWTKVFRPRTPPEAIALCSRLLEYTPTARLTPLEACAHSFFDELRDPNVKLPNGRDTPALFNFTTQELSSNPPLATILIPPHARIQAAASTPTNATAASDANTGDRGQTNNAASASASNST
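Assay system: GST-fused GSK3beta enzyme, cell-free / Medium: Tris pH 7.5 buffer with MgCl2, DTT, BSA, heparin / Also added: peptide substrate plus 25 µM ATP (final) / Compound: 10 µM single point / Timing: kinase reaction with compound 60 min at room temperature / Detection: ADP-Glo luminescence / Benchmarks: DMSO neutral wells and GW8510 at 20 µM as positive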
AI-2 QS mod – modulators of Vibrio harveyi AI-2 quorum sensing system. AID 2094. actives 0.4% (n = 300,000). Vibrio harveyi JMH597 AI-2 luminescence/OD600 ratio, 9 h; stronger effect = lower value; strain lacks LuxN and CqsS sensors; 0 = neutral-control median. activity change, % at 7.5 µM; in the data active = activity change below about -75%, passing the limit was not always enough;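 note: luminescence divided by OD600 gain over 9 h not by final OD600 alone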
DYRK1A inh – inhibitors of rat Dyrk1A kinase. ADP-Glo luminescence, NFATc1 peptide. inhibition, % at 12.5 µM. actives 0.43% (n = 310,000). AID 504441; in the data active = inhibition above about 50%;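 note: plate controls were vehicle with enzyme for no effect and no enzyme for full effect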
STK33 kinase inh – blocks human STK33 kinase activity; inhibition, % at 10 µM; AID 2661; purified STK33, MBP phosphorylation, ADP-Glo luminescence; actives 0.073% (n = 320,000);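 active = inhibition at or above 25%, using the most active replicate where run in duplicate; inactive = inhibition below 25%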
JMH597 growth – retest: blocks Vibrio harveyi JMH597 growth. growth inhibition, % at 7.5 µM. actives 1% (n = 750). OD600 absorbance, 9 h; lacks LuxN and CqsS sensors. shares compounds with AI-2 QS mod;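 active = every replicate shows growth inhibition above 50%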
BB721 const-QS lum – retest counter-screen: lowers luminescence of constitutive-QS Vibrio harveyi BB721 | inhibition, % at 7.5 µM | actives 95% (n = 750) | 9 h | shares compounds with AI-2 QS mod;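 active = inhibition above about 80% in every replicate, not just on average, limit read from the data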
BB721 growth rt – retest: blocks Vibrio harveyi BB721 growth; shares compounds with AI-2 QS mod; AID 2728; actives 3% (n = 750); growth inhibition, % at 7.5 µM; OD600 absorbance, 9 h;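 active = every replicate shows growth inhibition above 50%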
JMH597 AI-2 mod – Vibrio harveyi AI-2 signaling luminescence modulation – JMH597 strain, confirmation. Vibrio harveyi JMH597 AI-2 quorum sensing luminescence, 9 h; luxN and CqsS knockout, AI-2 only. inhibition, % at 7.5 µM. actives 97% (n = 750). shares compounds with AI-2 QS mod;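 active = every replicate shows more than 75% inhibition of signal versus neutral control wells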
* = called active by the depositor. In the library only some 0.99% were active in any assay of this set; here they are far more common.

`COc1cc2c(C#N)c(N3CCOCC3)nc(N)c2c(N)n1` gave Rce1 inh inactive, GSK3beta inhib -1, AI-2 QS mod 24, DYRK1A inh 18 and STK33 kinase inh 8.
For Cc1ccc(CNC(=O)C2CCCN2S(=O)(=O)c2ccc(Cl)cc2)cc1 (stereo not drawn) the results were GSK3A inh 0, Rce1 inh inactive, GSK3beta inhib 1, AI-2 QS mod 2, DYRK1A inh -6 and STK33 kinase inh -1.
`Cc1ccc(OCCC(=O)Nc2ccc(F)c(F)c2)cc1` gave GSK3A inh -1, Rce1 inh inactive, GSK3beta inhib 1, AI-2 QS mod -86*, DYRK1A inh -4, STK33 kinase inh 0, JMH597 growth 15, BB721 const-QS lum 94*, BB721 growth rt 11 and JMH597 AI-2 mod 94*.
For Oc1ccc(Br)cc1-c1cc(-c2ccccc2Cl)[nH]n1 the results were GSK3A inh -1, Rce1 inh inactive, GSK3beta inhib 1, AI-2 QS mod 19, DYRK1A inh -3 and STK33 kinase inh -2.
For Cc1ccc(CNC(=O)NCc2ccccc2)cc1 the results were GSK3beta inhib 1, AI-2 QS mod -49, DYRK1A inh -6 and STK33 kinase inh -1.
For CN(c1ccccc1)S(=O)(=O)c1cccc(NC(=O)Cn2cnc3ccccc3c2=O)c1 the results were Rce1 inh inactive, GSK3beta inhib 2, AI-2 QS mod -93*, DYRK1A inh -4, JMH597 growth 55, BB721 const-QS lum 99*, BB721 growth rt 88* and JMH597 AI-2 mod 99*.
For O=S(=O)(N/N=C\C=C\c1ccccc1)c1ccc(Cl)cc1 the results were GSK3A inh -4, Rce1 inh inactive, GSK3beta inhib -2, AI-2 QS mod -94*, DYRK1A inh -4, STK33 kinase inh -1, JMH597 growth 41, BB721 const-QS lum 99*, BB721 growth rt 27 and JMH597 AI-2 mod 100*.
Screening O=C1CCCC2=C1C(c1ccncc1)c1c(nc(SCc3ccccc3)[nH]c1=O)N2 (stereo not drawn) returned GSK3A inh -1, Rce1 inh inactive, GSK3beta inhib -1, AI-2 QS mod 13, DYRK1A inh -5 and STK33 kinase inh -2.
Screening O=C1CCC(C(=O)N2CCN(c3ccccc3)CC2)CN1CC1CCCCC1 (stereo not drawn) returned GSK3A inh -3, Rce1 inh inactive, GSK3beta inhib 3, AI-2 QS mod 23, DYRK1A inh -3 and STK33 kinase inh 0.
`CC(=O)Nc1ccc(S(=O)(=O)Nc2ccc3c(c2)OCCO3)cc1Cl` gave GSK3A inh -1, Rce1 inh inactive, GSK3beta inhib -25, AI-2 QS mod -97*, STK33 kinase inh -2, JMH597 growth 5, BB721 const-QS lum 99*, BB721 growth rt -35 and JMH597 AI-2 mod 100*.
For O=C(COc1ncnc2ccccc12)Nc1cccc([N+](=O)[O-])c1 the results were GSK3A inh 1, Rce1 inh inactive, GSK3beta inhib 0, AI-2 QS mod -96*, DYRK1A inh 0, STK33 kinase inh 0, JMH597 growth -9, BB721 const-QS lum 98*, BB721 growth rt -41 and JMH597 AI-2 mod 99*.
Screening CCOC(=O)N1CCN(CC(=O)Nc2ccccc2C(=O)Nc2ccccc2)CC1 returned GSK3A inh 3 and STK33 kinase inh 1.
